# Bioassay records (PubChem)
# MPTP inh – permeability transition pore inhibition. hit rate 1.4% among 360,000. inhibition, % at 10 µM. AID 602449. isolated mouse mitochondria, Ca2+ swelling absorbance, 30 min;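 active means inhibition of 50% or more, scaled per plate between neutral and stimulator controls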
# T cruzi inh – blocks replication of Trypanosoma cruzi. T. cruzi beta-gal in NIH3T3, luminescence, 90 h. inhibition, % (test concentration not listed). hit rate 1.4% among 300,000. AID 1885;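 active means mean inhibition across valid replicates above about 55%, limit read from the data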;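 further: signal also drops with host cell toxicity which is not excluded here; higher percent means less beta-gal luminescence so fewer parasites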
#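 System: Mouse NIH/3T3 fibroblasts infected with β-gal-expressing T. cruzi Tulahuen C4 | Quantity: NIH/3T3 cells, 5,000 per well | Reagent: 5000 reporter trypomastigotes per well | Dosing: Compound pinned at 50 nL/well, DMSO | Schedule: 3 h host attachment, then at least 90 h co-culture | Detection: GalScreen luminescence, 60 min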
# L major viab – inhibitors of Leishmania major promastigote growth; AID 1063; inhibition, % at 10 µM; hit rate 9% among 200,000; Leishmania major promastigotes, resazurin fluorescence viability; in the data active means inhibition above about 50%;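 further: promastigotes grown with compound for 44 hours at 28 °C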
# Lipid droplet – hepatic lipid droplet formation modulation; AML12 mouse hepatocytes, oleate lipid droplets, BODIPY imaging; inhibition, % at 6.5 µM; hit rate 0.4% among 240,000; AID 1656;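 active means lipid droplet intensity inhibited by at least 50%, with more than 500 cells counted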
#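 Assay system: AML12 hepatocytes (mouse); Probe or stimulus: oleic acid at 100 µM to induce lipid droplet formation; Dosing: compound at 6.5 µM only; Schedule: compound with oleate, overnight; Detection: fluorescence imaging, 20x objective, two fields per well; Measure: % inhibition of lipid droplet signal.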
# DTT redox prof – compounds producing H2O2 with reducing agent – biochemical, NIH compound library profiling, artefact control for MLSCN library redox annotation, primary screen | DTT-dependent redox cycling H2O2, phenol red/HRP absorbance; 100% = 100 µM peroxide control, 0% = buffer | activation, % at 10 µM | hit rate 0.03% among 200,000;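 active means activation of at least 50% relative to the plate's high and low controls in the primary single-dose screen; inactive means activation below 50%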;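 further: compound incubated with DTT at 0.8 mM final as the reducing agent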
# Numbers stand for hits; n = inactive; x = no result given. The full list was thinned out, with hits kept by preference.
SMILES,MPTP inh,T cruzi inh,L major viab,Lipid droplet,DTT redox prof
Cc1cc(C(=O)CSc2nnnn2C)c(C)n1CCc1ccc(F)cc1,n,n,n,x,n
Cc1ccc(/C=N/NC(=O)CN(Cc2ccccc2)S(=O)(=O)c2ccc3c(c2)OCCO3)cc1,n,n,95,n,n
COc1ccc(/C=C/CN2CCCC(C(=O)c3ccc(OC)c(F)c3)C2)cc1 (stereo unspecified),n,n,82,n,n
N#C/C(=C\c1cccc(NC(=O)c2ccccc2Cl)c1)C(=O)NCCc1ccccc1,n,n,99,n,n
O=C(CNC(=S)N(Cc1ccccc1)Cc1ccccc1F)NCCc1ccc(Cl)cc1,n,85,98,n,n
CC(=O)Nc1ccc(Nc2ncnc3c2cnn3-c2ccccc2)cc1,n,n,n,x,n
Cc1ccc(NC(=O)CCN2CCN(C/C=C/c3ccccc3)CC2)cc1C,n,n,87,x,n
CC(C)N1CC2=C(OC(N)=C(C#N)C2c2cccnc2)/C(=C/c2cccnc2)C1 (stereo unspecified),n,n,n,x,n
Cc1ccc(S(=O)(=O)NCCC(=O)N2CCOCC2)cc1C,n,n,x,x,x
CCOCCCNS(=O)(=O)c1ccc(NC(=O)c2ccc([N+](=O)[O-])cc2Cl)cc1,n,n,74,n,n
CCOc1cc(S(=O)(=O)Nc2cc(C)cc(C)c2)ccc1Cl,n,n,96,n,n
O=C(Nc1cccc(F)c1)N1CCCC(CNS(=O)(=O)Cc2ccccc2)C1 (stereo unspecified),n,n,92,n,n
CCCCC(=O)NC(c1ccccc1OC)c1ccc2cccnc2c1O (stereo unspecified),n,57,x,n,x
O=C(O)C1=C[C@@H](c2coc3ccccc3c2=O)C[C@@H](OCCCCO)O1,n,n,n,n,n
Cn1ccc2c(N3CCCCCCC3)cc3c(c21)C1CCC3O1 (stereo unspecified),n,x,x,x,x
COc1ccc(C(C(=O)NC2CCCC2)N(Cc2ccccc2)C(=O)CNC(=O)c2ccco2)cc1 (stereo unspecified),n,n,67,n,n
CCOc1ccc(NS(=O)(=O)c2ccc(C(=O)NCC(c3ccc(OC)cc3)N3CCOCC3)cc2)cc1 (stereo unspecified),n,n,x,x,x
COCCCn1c(SCC(=O)NCc2ccco2)nc2sc3c(c2c1=O)CCC3,n,n,51,x,n
CC(C)=CCCC(C)CN1CCC(N2CCC(C(=O)N3CCOCC3)CC2)CC1 (stereo unspecified),n,n,96,n,n
CCCSc1cc(NCCOC(=O)CCC)c([N+](=O)[O-])c2nonc12,n,n,n,n,n
CCCCC(O)CN1CCC(c2ccccc2)CC1 (stereo unspecified),n,n,93,n,n
CN(C)c1ccc(C(CNS(=O)(=O)c2ccc(F)cc2)c2c[nH]c3ccccc23)cc1 (stereo unspecified),n,n,79,n,n
CCCCN(C(=O)c1cc2c(s1)CCC2)c1c(N)n(CCCC)c(=O)[nH]c1=O,n,n,x,x,x
O=C(Nc1nc2ccccc2n1CCOc1ccc(Cl)cc1)c1ccco1,n,57,90,x,n
N#Cc1nc(Cc2cccc3ccccc23)oc1NCCN1CCOCC1,n,n,72,n,n
SMILES,MPTP inh,T cruzi inh,L major viab,Lipid droplet,DTT redox prof
O=C(N/N=C/c1ccc([N+](=O)[O-])o1)c1cn(-c2ccccc2)nc1-c1ccccc1,n,60,97,n,n
COCCn1c(SCC(=O)c2c[nH]c3ccccc23)nnc1-c1ccncc1,n,n,83,n,n
COc1ccc(C(O)P(=O)(OCCC(C)C)c2ccc(N(C)C)cc2)cc1 (stereo unspecified),n,n,x,n,x
Cc1cccc(/N=C/c2c(O)ccc3oc4c(c23)CCCC4)n1,n,n,91,n,n
CN(C)c1ccc(C(CNC(=O)c2ccccc2Br)c2c[nH]c3ccccc23)cc1 (stereo unspecified),n,n,94,n,n
CCOC(=O)CN1C(=O)S/C(=C/c2ccc3c(c2)n(C)c(=O)n3C)C1=O,n,n,69,n,n
COc1ccc2cc(CN(Cc3cccs3)Cc3nnnn3Cc3ccccc3)c(=O)[nH]c2c1,n,n,n,n,n
CC(CNCC1CCCO1)COc1cccc2ccccc12 (stereo unspecified),n,n,80,n,n
COc1cccc(OC)c1C(=O)Nc1cccc(NC(=O)c2cccs2)c1,n,n,x,n,x
OC(CNCC(c1ccc(Cl)cc1Cl)c1c[nH]c2ccccc12)c1ccccc1 (stereo unspecified),n,82.1,100.3,n,n
Cc1cc2cc(C(c3nnnn3Cc3ccco3)N3CCc4ccccc4C3)c(=O)[nH]c2cc1C (stereo unspecified),n,n,91,n,n
Cc1ccc(-n2c(C)cc(C=C3C(=O)CC(C)(C)CC3=O)c2C)cc1,n,n,98,n,n
CC(C)(C)NC(=S)NC(C)(C)C,n,n,x,n,x
O=C(COC(=O)/C=C/c1ccc(F)cc1)NCc1ccco1,n,n,n,n,n
Cc1ccc(S(=O)(=O)Nc2ccc(C(=O)Nc3ccncc3)cc2)cc1,n,n,n,n,n
Clc1ccc(C2=NCCN2)cc1,n,62,n,n,n
COC(=O)COc1cccc(NC(=O)c2cccs2)c1,n,n,61,n,n
CCOc1ccc(OCC)c(-c2c(=O)n(OCc3ccccc3C(=O)OC)c3ccccc3[n+]2[O-])c1,n,n,79,x,n
COC(=O)c1cccc(CN2C(=O)C(C)Sc3ccc(C(C)=O)cc32)c1 (stereo unspecified),n,x,x,x,x
CN1CCN(c2ccc(S(=O)(=O)N3CCCCC3)cc2NC(=O)COc2cccc(Cl)c2)CC1,n,66,x,x,x
CC(C)(C)c1ccccc1OCC(=O)NCc1ccccc1,n,n,x,n,x
COc1ccc(N/C=C/C(=C(C#N)C#N)N(C)C)cc1,n,n,n,n,n
Cn1cc(CC(=O)N2CCN(c3ccccc3F)CC2)c2ccccc21,n,n,n,x,n
CC1(C)CC(=O)c2c(O)cc(OCc3ccc(Br)cc3)cc2O1,n,n,69,n,n
Cc1ccc2[nH]c(O)c(N=Nc3nc4ccccc4s3)c2c1,n,61,x,n,x
SMILES,MPTP inh,T cruzi inh,L major viab,Lipid droplet,DTT redox prof
Cn1cnc([N+](=O)[O-])c1S(=O)(=O)c1cccc(Cl)c1,n,n,65,n,n
S=C(Nc1ccc(Cl)cc1)NC1CCN(Cc2ccccc2)CC1,n,n,99,n,n
CSc1cccc(CN2CCN(CCC(C)C)C(CCO)C2)c1 (stereo unspecified),n,n,79,n,n
CC(C)C(=O)NC(c1ccco1)c1ccc2cccnc2c1O (stereo unspecified),n,n,100,x,n
C=CCC(C)(NCc1ccccc1)c1ccccc1 (stereo unspecified),n,n,n,n,n
O=C(Nc1ccccc1N1CCCCC1)c1cc(S(=O)(=O)N2CCOCC2)ccc1F,n,x,x,x,x
